Bioassay records: PubChem, Sanford-Burnham Center for Chemical Genomics
Rows were chosen to be rich in hits. Some 1.5% of all compounds tested hit in one or more screens of this group.
APJ antagonist: antagonists of human apelin receptor APJ, primary screen, CHO-K1 cells, beta-arrestin complementation, luminescence; 330,000 tested, 0.32% active; P35414; inhibition, % at 20 µM;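 active means inhibition above about 40% at 20 µM, limit read from the data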;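 further: cells challenged with 10 nM apelin-13 agonist together with compound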
CXCR6 block: CXCR6 receptor inhibitors, primary screen, cell-based, beta-arrestin, luminescence, CHO-K1 PathHunter, 1536-well; inhibition, % at 20 µM; 360,000 tested, 0.36% active; C-X-C chemokine receptor type 6 (Homo sapiens), O00574; AID 602244, 2012; in the data active means inhibition above about 34%, passing the limit was not always enough;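 further: antagonist mode with CXCL16 agonist at 10 nM final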
Target sequence (O00574 whole entry, looked up): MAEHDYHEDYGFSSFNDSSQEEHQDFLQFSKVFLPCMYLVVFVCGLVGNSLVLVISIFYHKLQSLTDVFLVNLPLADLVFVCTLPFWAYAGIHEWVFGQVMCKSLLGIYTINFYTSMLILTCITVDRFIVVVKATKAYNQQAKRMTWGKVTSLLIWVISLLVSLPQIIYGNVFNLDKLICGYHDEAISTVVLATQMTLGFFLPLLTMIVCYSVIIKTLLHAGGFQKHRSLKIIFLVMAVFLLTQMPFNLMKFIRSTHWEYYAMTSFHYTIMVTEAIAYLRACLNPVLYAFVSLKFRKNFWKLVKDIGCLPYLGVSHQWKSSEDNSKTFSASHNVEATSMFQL
CCR6 antagonist: CCR6 receptor antagonists, primary screen, cell-based, CHO-K1, luminescence, beta-arrestin, uHTS; C-C chemokine receptor type 6 (Homo sapiens), P51684; 340,000 tested, 0.49% active; inhibition, % at 20 µM; CHO-K1 CCR6 PathHunter beta-arrestin, CCL20-stimulated;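 active means compounds whose inhibition of the agonist-driven luminescence signal at 20 µM reaches about 50%, limit read from the data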;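 further: cells stimulated with CCL20 at 14 nM final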
EBI2 block: EBI2 receptor antagonists, beta-arrestin recruitment, primary screen, cell-based, luminescence, 7a,25-OHC stimulation, uHTS | 7a,25-OHC stimulated | inhibition, % at 5 µM | 360,000 tested, 0.81% active; in the data active means inhibition above about 38%;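 further: enzyme fragment complementation signal reports receptor beta-arrestin coupling in cells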
APJ ag: agonists of human apelin receptor APJ, primary screen, CHO-K1 cells, PathHunter beta-arrestin, luminescence. P35414. 0% DMSO wells, 100% apelin. activation, % at 20 µM. 330,000 tested, 0.11% active. AID 2520, 2010;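 active means activation more than six SD over the plate average, tested at 20 µM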
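Assay system: CHO-K1 cells stably expressing ProLink-tagged human APJ and arrestin–beta-gal acceptor. Compound dosing: 20 µM single point, 1% DMSO. Times: 16-18 h seeding, 90 min dark compound exposure, 60 min detection. Detection: beta-gal luminescence. Evaluation: APJ–arrestin association signal. Controls: negative DMSO alone, positive Apelin-13 at 10 nM.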
EBI2 antag conf: EBI2 antagonist hit retest, beta-arrestin, confirmation, cell-based, single concentration, luminescence, 7a,25-OHC stimulation. shares compounds with EBI2 block. AID 651997, 2013. 7a,25-OHC antagonism. 2,400 tested, 29% active. inhibition, % at 5 µM;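 active means inhibition of at least 50%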
EBI2 ag: EBI2 agonist activity of antagonist hits, confirmation, counter-screen for EBI2 antagonist project, cell-based, single concentration, agonist mode, luminescence. AID 652000, 2013. activation, % at 5 µM. shares compounds with EBI2 block. 2,400 tested, under 10 active. EBI2-expressing cells, 60 min; 0% vehicle, 100% 7α,25-dihydroxycholesterol control;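 active means activation of at least 50%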
bGal cs: E. coli beta-galactosidase enzyme inhibition, confirmation, counter-screen for EBI2 antagonist project, biochemical, luminescence, single concentration; purified beta-galactosidase, luminescent Galacton Star, 15 min; 2,400 tested, 1% active; inhibition, % at 5 µM; AID 652176, 2013; shares compounds with EBI2 block;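 active means replicate-average signal at least 3 plate SD below neutral wells, shown as high inhibition, flagging enzyme-inhibiting false positives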;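 further: higher means stronger loss of beta-gal luminescence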
A number is an active result.

`N#CC1=C(N)C2=CCCC[C@H]2[C@H](c2ccccc2)C1(C#N)C#N` gave APJ antagonist inactive, CXCR6 block inactive, CCR6 antagonist inactive, EBI2 block inactive and APJ ag inactive.
`CC(NC(=O)/C=C/c1ccc(Br)cc1)c1ccccc1` (configuration not stated) gave APJ antagonist inactive, CXCR6 block inactive, CCR6 antagonist inactive, EBI2 block 44, APJ ag inactive, EBI2 antag conf inactive, EBI2 ag inactive and bGal cs inactive.
Screening Cc1ccnc(NC(=O)c2sc3cc(Cl)ccc3c2Cl)c1 returned APJ antagonist inactive, CXCR6 block inactive, CCR6 antagonist inactive, EBI2 block 55, APJ ag inactive, EBI2 antag conf 55, EBI2 ag inactive and bGal cs inactive.
Screening CC(=O)Nc1cccc(-c2nc3ccccc3n2C(C)C(=O)NC(C)(C)C)c1 (configuration not stated) returned EBI2 block inactive.
CSc1ccccc1NC(=O)C1(C)CCN1C(=O)Cc1ccccc1Cl (configuration not stated) was read as CXCR6 block inactive and EBI2 block inactive.
`COCCn1c(SCC(=O)Nc2ccc(F)cc2)nc2c(c1=O)SCC2` gave CXCR6 block inactive and EBI2 block inactive.
For CC(C)Oc1cc(F)ccc1-c1cc(C(=O)Nc2ccc(C(C)C)cc2)[nH]n1 the results were CXCR6 block inactive, EBI2 block 54, EBI2 antag conf inactive, EBI2 ag inactive and bGal cs inactive.
For O=C(CSc1ccc(Cl)cc1)Nc1ccccc1Oc1ccccc1 the results were APJ antagonist inactive, CXCR6 block inactive, CCR6 antagonist inactive, EBI2 block 55, APJ ag inactive, EBI2 antag conf inactive, EBI2 ag inactive and bGal cs inactive.
Screening O=C(CSC1=Nc2ccccc2C2CC=NN12)NCc1ccco1 (configuration not stated) returned APJ antagonist inactive, CXCR6 block inactive, CCR6 antagonist inactive, EBI2 block inactive and APJ ag inactive.
CCN(CC)S(=O)(=O)c1ccc(C(=O)NCc2ccc(C)cc2)cc1 was read as APJ antagonist inactive, CXCR6 block inactive, CCR6 antagonist inactive, EBI2 block 63, APJ ag inactive, EBI2 antag conf 55, EBI2 ag inactive and bGal cs inactive.
Screening CCOC(=O)c1c(NC(=S)NC(=O)c2cnn(CC)c2)sc2c1CCC(C)C2 (configuration not stated) returned APJ antagonist inactive, CXCR6 block inactive, CCR6 antagonist inactive, EBI2 block 46, APJ ag inactive, EBI2 antag conf inactive, EBI2 ag inactive and bGal cs inactive.
Screening CCOC(=O)N1CCN(C(=O)c2cc3cc(F)ccc3[nH]2)CC1 returned APJ antagonist inactive, CXCR6 block inactive, CCR6 antagonist inactive, EBI2 block 81, APJ ag inactive, EBI2 antag conf 53, EBI2 ag inactive and bGal cs inactive.
`CCOc1ccc(/C=N/OCC(=O)NC(c2ccccc2)c2ccccc2)cc1` gave APJ antagonist inactive, CXCR6 block inactive, CCR6 antagonist inactive, EBI2 block 79, APJ ag inactive, EBI2 antag conf 60, EBI2 ag inactive and bGal cs inactive.
Screening CC(C)(C)n1nnnc1C(c1ccccc1)N1CCN(c2ccc(C(F)(F)F)cn2)CC1 (configuration not stated) returned CXCR6 block inactive and EBI2 block inactive.
Screening COc1ccc(NC(=O)c2ccc3c(c2)C(=O)N(Cc2cccnc2)C3=O)cc1 returned APJ antagonist inactive, CXCR6 block inactive, CCR6 antagonist inactive, EBI2 block 53, APJ ag inactive, EBI2 antag conf inactive, EBI2 ag inactive and bGal cs inactive.
O=C(NCCO)c1cccc(-c2cnc3c(Nc4cccc(OC(F)(F)C(F)F)c4)nccn23)c1 was read as CXCR6 block inactive and EBI2 block inactive.
`O=C(CCc1c[nH]c2ccccc12)NCCc1ccc(Cl)cc1` gave APJ antagonist inactive, CXCR6 block inactive, CCR6 antagonist inactive, EBI2 block 49, APJ ag inactive, EBI2 antag conf inactive, EBI2 ag inactive and bGal cs inactive.
CCCCn1c2ccc(F)cc2c2nnc(SCCN3CCOCC3)nc21 was read as APJ antagonist inactive, CXCR6 block inactive, CCR6 antagonist inactive, EBI2 block 63, APJ ag inactive, EBI2 antag conf inactive, EBI2 ag inactive and bGal cs inactive.
Screening C(=C\c1ccccc1)/CN1CCN(C(CCc2ccccc2)c2nnnn2C2CCCC2)CC1 (configuration not stated) returned CXCR6 block inactive, EBI2 block 51, EBI2 antag conf inactive, EBI2 ag inactive and bGal cs inactive.
Screening COc1ccc(OCCN2CCC(C(=O)NC(c3ccc(F)cc3)c3ccc4ccccc4n3)CC2)cc1 (configuration not stated) returned CXCR6 block inactive, EBI2 block 53, EBI2 antag conf inactive, EBI2 ag inactive and bGal cs inactive.
Screening CCOC(=O)C1=C(C)NC(C)=C(C(=O)OCC)C1C(=O)OCC(=O)NC1CCCCC1 returned APJ antagonist inactive, CXCR6 block inactive, CCR6 antagonist inactive, EBI2 block inactive and APJ ag inactive.
Screening CCc1ccc(CNC(=O)C2CCN(S(=O)(=O)N3CCC4(CC3)OCCO4)CC2)cc1 returned APJ antagonist inactive, CXCR6 block inactive, CCR6 antagonist inactive, EBI2 block 47, APJ ag inactive, EBI2 antag conf inactive, EBI2 ag inactive and bGal cs inactive.
Screening O=C(CSc1ccc2ccccc2n1)N1CCC(c2noc3ccc(F)cc23)CC1 returned APJ antagonist inactive, CXCR6 block inactive, CCR6 antagonist inactive, EBI2 block 38, APJ ag inactive, EBI2 antag conf inactive, EBI2 ag inactive and bGal cs inactive.
